According to ChEMBL document CHEMBL5230167, “Discovery of N-sulfonylated aminosalicylic acids as dual MCL-1/BCL-xL inhibitors” (RSC Med Chem, 2023):

Assays:
[1] = target: Bcl-2-like protein 1 (Homo sapiens, UniProt Q07817); assay: Binding affinity to BCL-xL (unknown origin) assessed as inhibition constant
[2] = target: T1, Induced myeloid leukemia cell differentiation protein Mcl-1 (Homo sapiens, UniProt Q07820); assay: Binding affinity to MCL-1 (unknown origin) assessed as inhibition constant
[3] = species: Homo sapiens; assay: Selectivity index, ratio of Ki for inhibition of FITC-labelled BAK BH3 peptide to 6His-MBP tagged recombinant human MCL-1 (172 to 327 residues) expressed in Escherichia coli assessed as inhibition constant to Ki for binding affinity to BCL-xL (unknown origin) assessed as inhibition constant
[4] = species: Homo sapiens; assay: Selectivity index, ratio of Ki for inhibition of FITC-labelled BAK BH3 peptide to MCL-1 (172 to 327 residues) (unknown origin) assessed as inhibition constant to Ki for binding affinity to BCL-xL (unknown origin) assessed as inhibition constant
[5] = target: T1, Induced myeloid leukemia cell differentiation protein Mcl-1; assay: Inhibition of FITC-labelled BAK BH3 peptide to 6His-MBP tagged recombinant human MCL-1 (172 to 327 residues) expressed in Escherichia coli assessed as inhibition constant by fluorescence polarization competition assay
Outline: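 Fluorescence polarization competition: compounds titrated into a mixture of MCL-1 (residues 172–327) and FITC-labelled BAK BH3 peptide. Displacement of the peptide was followed by the change in polarization, and Ki was derived from the competition titration.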

Bcl-2-like protein 1, sequence (Q07817 whole entry): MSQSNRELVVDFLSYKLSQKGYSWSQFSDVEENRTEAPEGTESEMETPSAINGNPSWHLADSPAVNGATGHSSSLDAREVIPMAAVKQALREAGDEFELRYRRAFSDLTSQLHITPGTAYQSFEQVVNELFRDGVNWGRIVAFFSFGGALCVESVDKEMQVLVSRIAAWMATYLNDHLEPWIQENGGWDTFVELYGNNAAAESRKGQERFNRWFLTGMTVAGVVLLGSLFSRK
T1 sequence (Q07820 whole entry, the tested form may be a part): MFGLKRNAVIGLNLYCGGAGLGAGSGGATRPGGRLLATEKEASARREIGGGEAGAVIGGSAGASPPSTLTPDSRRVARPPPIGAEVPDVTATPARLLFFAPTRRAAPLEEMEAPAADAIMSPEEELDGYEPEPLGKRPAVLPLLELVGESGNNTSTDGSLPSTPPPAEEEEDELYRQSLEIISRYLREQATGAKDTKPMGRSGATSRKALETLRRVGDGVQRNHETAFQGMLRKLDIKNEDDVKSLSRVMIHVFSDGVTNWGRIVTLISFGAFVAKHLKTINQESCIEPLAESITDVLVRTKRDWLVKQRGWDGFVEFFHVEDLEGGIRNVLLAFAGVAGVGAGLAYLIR

SMILES | Ki [1] | Ratio Ki [3] | also measured
Cc1cc(Oc2ccc(S(=O)(=O)N3CCCc4cc(C(=O)O)ccc43)cc2)cc(C)c1Cl | 3560 nM | – | Ki [2]: 2730 nM
CC(C)CN(c1ccc(O)c(C(=O)O)c1)S(=O)(=O)c1ccc(-c2ccccc2)cc1 | – | 1.59 | –
Cc1cc(Oc2ccc(S(=O)(=O)N(CC(C)C)c3ccc(O)c(C(=O)O)c3)cc2)cc(C)c1Cl | – | 4.96 | –
CC(C)CN(c1ccc(C(=O)O)c(O)c1)S(=O)(=O)c1ccc2ccccc2c1 | – | 3.12 | –
Cc1cc(Oc2ccc(S(=O)(=O)N3CC(C(=O)O)Cc4ccccc43)cc2)cc(C)c1Cl (racemic) | 5010 nM | – | Ratio Ki [4]: 42
CC(C)CN(c1ccc(O)c(C(=O)O)c1)S(=O)(=O)c1ccccc1 | 49300 nM | 1.06 | –
Cc1cc(Oc2ccc(S(=O)(=O)N(CC(C)C)c3ccc(C(=O)O)c(O)c3)cc2)cc(C)c1Cl | 1630 nM | 2.09 | Ki [5]: 778 nM
CC(C)CN(c1ccc(O)c(C(=O)O)c1)S(=O)(=O)c1ccc2ccccc2c1 | – | 5.94 | –
CC(C)CN(c1ccc(C(=O)O)c(O)c1)S(=O)(=O)c1ccccc1 | – | 0.8 | –
Cc1cc(Oc2ccc(S(=O)(=O)N(Cc3ccccc3)c3ccc(C(=O)O)c(O)c3)cc2)cc(C)c1Cl | – | 2.65 | –
CC(C)CN(c1ccc(C(=O)O)c(O)c1)S(=O)(=O)c1ccc(Oc2ccccc2)cc1 | – | 3.12 | –
Cc1cc(Oc2ccc(S(=O)(=O)N(c3ccc(C(=O)O)c(O)c3)C3CCCC3)cc2)cc(C)c1Cl | 1910 nM | 1.08 | Ki [5]: 1760 nM
CC(C)CN(c1ccc(C(=O)O)c(O)c1)S(=O)(=O)c1ccc(-c2ccccc2)cc1 | – | 2.63 | –
